Among the data in ChEMBL document CHEMBL4325899, “Synthesis and photocytotoxic activity of [1,2,3]triazolo[4,5-h][1,6]naphthyridines and [1,3]oxazolo[5,4-h][1,6]naphthyridines” (Eur J Med Chem, 2019) are Activity values, retold here.

Assay [1] has as its system MCF7. The experiment in a line: Induction of ROS generation in human MCF7 cells at 0.4 uM preincubated for 30 mins followed by irradiation at 1.5 J/cm2 for 2 hrs by H2DCFDA probe-based fluorescence assay (reference value: 100%). Format: functional. The gist of the method:
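MCF7 cells (3x10^4/well) seeded 24 h ahead to 80–90% confluence. Compound given for 30 min in phenol red- and serum-free medium. H2DCFDA (10 µM) added 15 min before irradiation at ~365 nm, 1.5 J/cm2. Fluorescence read 2 h after light (ex 485, em 535 nm) as % of untreated irradiated controls. Non-irradiated plates run alongside; three independent experiments.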

The subject of assay [2] is MCF7. The experiment in a line: Induction of mitochondrial dysfunction in human MCF7 cells assessed as mitochondria fusion at 400 nM after 6 hrs in presence of UV irradiation by Mitotracker Orange CMTM-ROS staining-based confocal microscopic analysis. It is filed as functional, cell-based. Put shortly:
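MCF7 cells (4x10^5) on glass slides for 24 h. Live-labelled with MitoTracker Orange CMTM-ROS (150 nM) for 45 min in phenol red- and serum-free medium. Compound then added and cells irradiated at 365 nm (1.5 J/cm2). Fixed in 2% PFA and nuclei counterstained. Mitochondrial network morphology imaged by confocal microscopy (ex 543, em 560–620 nm) 6 h post-treatment, with untreated, irradiated and non-irradiated controls.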

The subject of assay [3] is MCF7. The experiment in a line: Induction of lysosomal activation in human MCF7 cells at 400 nM after 6 hrs under UV-irradiation by Lysotracker Green DND 26 staining-based confocal microscopic analysis. Format: functional, cell-based. The gist of the method:
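MCF7 cells (4x10^5) on glass slides for 24 h. Medium replaced with phenol red- and serum-free medium containing LysoTracker Green DND-26 (175 nM) for 45 min. Compound then added and cells irradiated at 365 nm (1.5 J/cm2). Cells then PBS-washed, fixed in 2% PFA and mounted. Acidic compartments imaged by confocal microscopy (ex 488, em 500–530 nm) against non-irradiated and untreated controls.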

Calls of active or inactive are those of the source. No cut-off for these calls is given here.

For the compound `CCCCCCCCCCCCCC(=O)O[C@@H]1[C@@H](C)[C@@]2(O)[C@@H](C=C(CO)C[C@]3(O)C(=O)C(C)=C[C@@H]23)[C@@H]2C(C)(C)[C@]12OC(C)=O` [PHORBOL MYRISTATE ACETATE], the Activity in assay [1] was 120%. Also, the outcome in assay [2] and in assay [3] was Active.
